{
  "source": "ChEMBL document CHEMBL4396890",
  "about": "“Synthesis, Biological Evaluation, Structure-Activity Relationship, and Mechanism of Action Studies of Quinoline-Metronidazole Derivatives Against Experimental Visceral Leishmaniasis” (J Med Chem, 2019)",
  "assay_type_in_all_cases": "functional",
  "key": {"Leishmania donovani [1]": {"tested_on": "Leishmania donovani", "test": "Antileishmanial activity against Leishmania donovani MHOM/IN/80/Dd8 amastigotes harboring luciferase reporter gene infected in mouse J774 cells at 25 uM after 48 hrs by Steady-Glo luminescence assay relative to control", "settings": "for inhibition at 25 µM: MHOM/IN/80/Dd8, J774, 48 h", "in_short": "(§1)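 Infection of J774 macrophages with L. donovani Dd8 promastigotes at a 1:8 cell:parasite ratio. Compounds were diluted 2-fold in RPMI over 3.125–100 μM final and applied for 48 h. Amastigote inhibition was read by luciferase (RLU) or by Giemsa count of amastigotes per 100 macrophages. IC50 was from dose–response; n = 3 independent experiments done in replicate.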"}, "Leishmania donovani [2]": {"tested_on": "Leishmania donovani", "test": "Antileishmanial activity against Leishmania donovani MHOM/IN/80/Dd8 promastigotes harboring luciferase reporter gene at 50 uM after 48 hrs by Steady-Glo luminescence assay relative to control", "settings": "for inhibition at 50 µM: MHOM/IN/80/Dd8, 48 h", "in_short": "(§2)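 Luciferase-expressing L. donovani Dd8 promastigotes were grown at 24 °C in M199 with 10% heat-inactivated FBS and G418 20 μg/mL. They were treated at varied concentrations for 24 and 48 h, and inhibition was read as relative luminescence units versus untreated control. IC50 was from dose–response; screening values are mean ± SD of at least three experiments in duplicate.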"}, "Leishmania donovani [3]": {"tested_on": "Leishmania donovani", "test": "Antileishmanial activity against Leishmania donovani MHOM/IN/80/Dd8 amastigotes harboring luciferase reporter gene infected in mouse J774 cells at 50 uM after 48 hrs by Steady-Glo luminescence assay relative to control", "settings": "for inhibition at 50 µM: MHOM/IN/80/Dd8, J774, 48 h", "in_short": "as §1"}, "Leishmania donovani [4]": {"tested_on": "Leishmania donovani", "test": "Antileishmanial activity against Leishmania donovani MHOM/IN/80/Dd8 promastigotes harboring luciferase reporter gene at 25 uM after 48 hrs by Steady-Glo luminescence assay relative to control", "settings": "for inhibition at 25 µM: MHOM/IN/80/Dd8, 48 h", "in_short": "as §2"}},
  "note": "Active and inactive are the calls of the source. The rule behind the calls is not given here.",
  "data": [
    {"smiles": "Cc1ncc([N+](=O)[O-])n1CCOc1cccc(-c2cc(-c3ccccc3)c3cc(Cl)ccc3n2)c1", "values": [
      {"measurement": "inhibition at 25 µM", "setting": "Leishmania donovani [1]", "result": 38.2, "unit": "%"},
      {"measurement": "inhibition at 50 µM", "setting": "Leishmania donovani [2]", "result": 58.2, "unit": "%"},
      {"measurement": "inhibition at 50 µM", "setting": "Leishmania donovani [3]", "result": 59.2, "unit": "%"},
      {"measurement": "inhibition at 25 µM", "setting": "Leishmania donovani [4]", "result": 41.2, "unit": "%"}
    ]},
    {"smiles": "Cc1ncc([N+](=O)[O-])n1CCOc1cccc(-c2cc(-c3ccccc3F)c3cc(Cl)ccc3n2)c1", "values": [
      {"measurement": "inhibition", "setting": "Leishmania donovani [1]", "result": "inactive"},
      {"measurement": "inhibition", "setting": "Leishmania donovani [2]", "result": "inactive"},
      {"measurement": "inhibition at 50 µM", "setting": "Leishmania donovani [3]", "result": 12.1, "unit": "%"},
      {"measurement": "inhibition", "setting": "Leishmania donovani [4]", "result": "inactive"}
    ]},
    {"smiles": "Cc1ncc([N+](=O)[O-])n1CCOc1cccc(-c2cc(-c3ccccc3)c3cc([N+](=O)[O-])ccc3n2)c1", "values": [
      {"measurement": "inhibition", "setting": "Leishmania donovani [1]", "result": "inactive"},
      {"measurement": "inhibition", "setting": "Leishmania donovani [2]", "result": "inactive"},
      {"measurement": "inhibition at 50 µM", "setting": "Leishmania donovani [3]", "result": 10.4, "unit": "%"},
      {"measurement": "inhibition", "setting": "Leishmania donovani [4]", "result": "inactive"}
    ]},
    {"smiles": "Cc1ncc([N+](=O)[O-])n1CCOc1ccc(-c2cc(-c3ccccc3Cl)c3cc(Cl)ccc3n2)cc1", "values": [
      {"measurement": "inhibition at 25 µM", "setting": "Leishmania donovani [1]", "result": 12.1, "unit": "%"},
      {"measurement": "inhibition at 50 µM", "setting": "Leishmania donovani [2]", "result": 61.7, "unit": "%"},
      {"measurement": "inhibition at 50 µM", "setting": "Leishmania donovani [3]", "result": 27.2, "unit": "%"},
      {"measurement": "inhibition at 25 µM", "setting": "Leishmania donovani [4]", "result": 38.2, "unit": "%"}
    ]},
    {"smiles": "Cc1ncc([N+](=O)[O-])n1CCOc1cccc(-c2cc(-c3ccccc3)c3cc(Br)ccc3n2)c1", "values": [
      {"measurement": "inhibition at 25 µM", "setting": "Leishmania donovani [1]", "result": 29.5, "unit": "%"},
      {"measurement": "inhibition at 50 µM", "setting": "Leishmania donovani [2]", "result": 60.8, "unit": "%"},
      {"measurement": "inhibition at 50 µM", "setting": "Leishmania donovani [3]", "result": 65.3, "unit": "%"},
      {"measurement": "inhibition at 25 µM", "setting": "Leishmania donovani [4]", "result": 30.2, "unit": "%"}
    ]},
    {"smiles": "Cc1ncc([N+](=O)[O-])n1CCOc1ccc(-c2cc(-c3ccccc3)c3ccc(Br)cc3n2)cc1", "values": [
      {"measurement": "inhibition at 25 µM", "setting": "Leishmania donovani [1]", "result": 33.8, "unit": "%"},
      {"measurement": "inhibition at 50 µM", "setting": "Leishmania donovani [2]", "result": 63.9, "unit": "%"},
      {"measurement": "inhibition at 50 µM", "setting": "Leishmania donovani [3]", "result": 60.3, "unit": "%"},
      {"measurement": "inhibition at 25 µM", "setting": "Leishmania donovani [4]", "result": 41.3, "unit": "%"}
    ]},
    {"smiles": "Cc1ncc([N+](=O)[O-])n1CCOc1ccc(-c2cc(-c3ccccc3)c3ccccc3n2)cc1", "values": [
      {"measurement": "inhibition at 25 µM", "setting": "Leishmania donovani [1]", "result": 45.3, "unit": "%"},
      {"measurement": "inhibition at 50 µM", "setting": "Leishmania donovani [2]", "result": 93.2, "unit": "%"},
      {"measurement": "inhibition at 50 µM", "setting": "Leishmania donovani [3]", "result": 67.7, "unit": "%"},
      {"measurement": "inhibition at 25 µM", "setting": "Leishmania donovani [4]", "result": 78.2, "unit": "%"}
    ]},
    {"smiles": "Cc1ncc([N+](=O)[O-])n1CCOc1cccc(-c2cc(-c3ccccc3Cl)c3cc(Cl)ccc3n2)c1", "values": [
      {"measurement": "inhibition", "setting": "Leishmania donovani [1]", "result": "inactive"},
      {"measurement": "inhibition at 50 µM", "setting": "Leishmania donovani [2]", "result": 26, "unit": "%"},
      {"measurement": "inhibition", "setting": "Leishmania donovani [3]", "result": "inactive"},
      {"measurement": "inhibition at 25 µM", "setting": "Leishmania donovani [4]", "result": 12.3, "unit": "%"}
    ]}
  ]
}
